Screens: PubChem, several laboratories
An excerpt weighted towards active compounds, which were near 4.4% of everything screened.
HTR2A ag – mouse Htr2a agonists via beta-arrestin recruitment, primary screen, cell-based, luminescence | 5-hydroxytryptamine receptor 2A (Mus musculus), P35363 | CHO-K1 mHTR2A beta-arrestin complementation; percent of 30 µM serotonin response | activation, % at 7.6 µM | actives 0.66% (n = 360,000);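 active = activation above a run cutoff, the mean activation of all tested compounds plus 3 SD, cut at about 14% in these data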;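 note: 0% = plate median of compound wells and 100% = 30 µM serotonin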
Target sequence (P35363 whole entry, looked up): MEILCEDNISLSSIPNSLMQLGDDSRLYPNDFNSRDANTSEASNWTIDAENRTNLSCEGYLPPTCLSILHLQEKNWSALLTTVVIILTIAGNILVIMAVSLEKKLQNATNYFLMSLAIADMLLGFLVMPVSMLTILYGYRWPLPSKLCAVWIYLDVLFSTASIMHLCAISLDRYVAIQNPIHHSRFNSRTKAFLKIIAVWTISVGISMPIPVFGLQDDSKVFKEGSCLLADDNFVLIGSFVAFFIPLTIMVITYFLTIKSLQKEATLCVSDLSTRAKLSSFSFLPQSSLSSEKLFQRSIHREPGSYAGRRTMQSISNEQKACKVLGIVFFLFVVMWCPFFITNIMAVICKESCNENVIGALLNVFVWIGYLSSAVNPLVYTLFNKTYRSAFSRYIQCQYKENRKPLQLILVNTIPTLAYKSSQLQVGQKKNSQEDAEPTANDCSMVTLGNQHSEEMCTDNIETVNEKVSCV
AI-2 QS mod – Vibrio harveyi AI-2 quorum sensing modulators, primary screen, JMH597 strain, luminescence/OD600 ratio. activity change, % at 7.5 µM. Vibrio harveyi JMH597 AI-2 luminescence/OD600 ratio, 9 h; stronger effect = lower value; strain lacks LuxN and CqsS sensors; 0 = neutral-control median. actives 0.4% (n = 300,000). AID 2094, 2009; in the data active = activity change below about -75%, passing the limit was not always enough; inconclusive = no clear call, values can overlap the other calls;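 note: luminescence divided by OD600 gain over 9 h not by final OD600 alone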
MsrA inhibitor – bovine MsrA enzyme inhibitors, primary screen, biochemical, absorbance, HTS | inhibition, % at 15.5 µM | purified bovine MsrA, absorbance read-out | actives 0.75% (n = 360,000); in the data active = inhibition above about 4.5%;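 note: 0% = vehicle wells with enzyme and 100% = reference inhibitor wells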
AHR act – AHR activators, primary screen, cell-based, luminescence, luciferase reporter, human; AHR-responsive luciferase reporter cells; activation, % at 5 µM; actives 2.5% (n = 320,000); AID 2796, 2010; in the data active = activation above about 47%;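 note: 0% = vehicle wells and 100% = reference agonist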
bovine MsrA act – bovine MsrA enzyme activators, primary screen, biochemical, absorbance, HTS. purified bovine MsrA, absorbance read-out. activation, % at 10.6 µM. actives 0.3% (n = 360,000); in the data active = activation above about 7.5%;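 note: 0% = vehicle and 100% = reference activator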
TbMetRS inhib – T. brucei MetRS inhibitors, primary screen, biochemical, luminescence. AID 624268, 2012. actives 0.4% (n = 360,000). purified T. brucei MetRS, ATP depletion, Kinase-Glo luminescence. inhibition, % at 11.9 µM;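 active = inhibition above a per-plate cutoff of the control wells' mean inhibition plus 3 SD, cut at about 5.5% in these data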;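 note: 0% = DMSO wells median and 100% = median of wells with control inhibitor compound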
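System: purified T. brucei MetRS enzyme / Detection: Kinase-Glo luciferase luminescence reporting remaining unconsumed ATP / Medium: HEPES buffer with MgCl2, KCl, DTT, spermine, BSA, pyrophosphatase / Replication: singlicate, one well per compound / Evaluation: percent inhibition relative to median high and low control wells / Schedule: 2 h aminoacylation at 25 °C after 15 min preincubation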
* hit, by the source's call; ? = inconclusive; . = no result given.

SMILES	HTR2A ag	AI-2 QS mod	MsrA inhibitor	AHR act	bovine MsrA act	TbMetRS inhib
Cc1ccc(C2=NNC(c3ccc(Cl)cc3)=Nc3ccccc32)o1	5	19	0	50*	0	0
Oc1[nH]c2ccc(Br)cc2c1N=Nc1ccc(C(F)(F)F)cn1	-2	-1	1	64*	-6	0
COc1cc(/C=N/NC(=O)Cc2cccs2)c([N+](=O)[O-])cc1OC	3	25	2	49*	-1	1
O=C(O)c1ccccc1NS(=O)(=O)c1ccc(N/N=C/c2ccc(O)c(O)c2)c([N+](=O)[O-])c1	-8	.	4.8*	.	-8	0
O=C(Nc1cccc([N+](=O)[O-])c1)c1ccc2c(c1)C(=O)N(c1ccccn1)C2=O	-7	51	0	5	-5	0
CC(=O)Oc1ccc(/C=C(\NC(=O)c2ccco2)C(=O)Nc2ccc(C(C)=O)cc2)cc1	3	19	3	1	0	0
NC(=O)CSc1nc2ccccc2c(=O)n1Cc1ccco1	0	14	1	4	-4	-1
O=C1C(Nc2ccccc2)=C/C(=N/S(=O)(=O)c2cccs2)c2ccccc21	-1	36	.	15	-1	3
COc1ccc(-c2cc(C#N)nc(N3CCN(C)CC3)n2)cc1	-9	7	2	73*	-2	0
CCOC(=O)c1c(C)[nH]c(C2=NNC(=Nc3cccc(Cl)c3)SC2)c1C	.	37	.	120*	.	.
Cc1ccc(C(=O)c2oc3nc(C)cc(C)c3c2N)cc1	1	2	2	95*	2	0
Cc1nn2c(-c3ccccc3)ccnc2c1Br	-7	18	-1	74*	-2	0
COC(=O)c1cc2c(c3c4cc(C)ccc4n(S(=O)(=O)c4ccc(OC)cc4)c13)C(=O)N(Cc1ccccc1OC)C2	.	.	0	.	.	.
O=C(Nc1cccc2ccccc12)OCc1cncs1	-3	11	1	57*	-2	0
O=C(CCl)NN1C(=O)NC2(CCCCC2)C1=O	-1	0	1	-2	-3	0
Cc1ccccc1C(=O)N[C@@H](Cc1cccnc1)C(=O)N1CCC[C@H]1C(=O)NCCc1ccccc1Cl	.	.	1	.	.	.
CCn1ncc(Cl)c1C(=O)Nc1cc([N+](=O)[O-])ccc1OC	2	12	1	60*	-10	-1
O=C(NNC(=S)NCc1ccccc1)c1cccnc1	7	-58	1	0	-6	0
N/C(=N\OC(=O)c1ccc(Cl)cc1Cl)c1ccccn1	2	23	0	7	-1	-1
CSc1cccc(NC(=O)Nc2nc3c(C)cccc3s2)c1	-2	17	-1	119*	-3	-2
CCOc1ccc2[nH]c3c(NCCN(CC)CC)ncnc3c2c1	-7	-5	1	7	-2	0
c1ccc2c(Nc3ccc(N4CCOCC4)cc3)nc(N3CCOCC3)nc2c1	2	.	1	72*	-2	1
COc1ccc(-c2csc(Nc3cccnc3)n2)cc1	-2	9	1	54*	-1	0
Cc1ccc(C(=O)Nc2ccccc2C(=O)O)cc1S(=O)(=O)Nc1ccc(Br)cc1	12	26	0	6	-4	2
CCN(CC)C1Oc2cc3c(cc2C(c2cc(OC)c(OC)c(OC)c2)C1C)OCO3 (centres undefined)	-1	.	1	.	-5	0
SMILES	HTR2A ag	AI-2 QS mod	MsrA inhibitor	AHR act	bovine MsrA act	TbMetRS inhib
Nc1ccccc1SCc1c(Cl)cccc1Cl	-1	8	1	50*	-1	0
C[C@@H]1CCCCO[C@@H](CN(C)C(=O)NC2CCCCC2)[C@@H](C)CN([C@H](C)CO)C(=O)c2cc(N(C)C)ccc2O1	.	.	0	.	.	.
Cc1nn(-c2ccc(Cl)cc2)c(=O)c2ccccc12	-2	-17	0	54*	-2	-1
CC(C)(C)S(=O)(=O)N1Cc2cc(CO)ccc2[C@H]1CCO	.	.	-1	.	.	.
Cc1cccc(CN2CCc3c([nH]c4ccccc34)C2C(C)(C)C)n1 (centres undefined)	-4	23	-1	60*	-1	2
CC(=O)c1ccc(NC(=O)C2CC(c3ccc(F)cc3)=NO2)cc1 (centres undefined)	-1	7	0	-5	-1	-1
O=C(N[C@H](C(=O)N1CCC[C@H]1C(=O)NCc1ccccc1)C1CCCCC1)c1ccc(Cl)cc1Cl	.	.	0	.	.	.
CC(CCC(=O)NN)C1CCC2C3CCC4CC(O)CCC4(C)C3CCC12C (centres undefined)	-3	.	0	.	-2	0
CCOCC(=O)N(CC)Cc1ccccc1	4	18	1	-1	-6	0
COc1ccc(CNn2c(C)nc3ccccc3c2=O)cc1	3	6	0	70*	-7	-1
CC(C)[C@@H]1NC(=O)[C@@H]2CSCCS(=O)(=O)N2C1=O	.	.	-1	.	.	.
C=CS(=O)(=O)N(Cc1ccc(Cl)c(Cl)c1)C[C@@H](O)CO	1	.	.	.	1	-1
Cc1cccc(C2=NN(c3ccccc3)[C@@H](C(=O)N3CCOC3=O)[C@@H]2c2ccc([N+](=O)[O-])cc2)c1	-2	.	5.5*	.	-2	0
O=C(NCCN1CCOCC1)c1cccn2c(=O)c3c4c(sc3nc12)CCCC4	.	8	.	54*	.	.
COC(=O)c1c(C)[nH]c(O)c1C=Nc1ccc(C(C)C)cc1	13	37	1	90*	-1	-1
C[C@H](CO)N1C[C@H](C)[C@H](CN(C)C(=O)Nc2ccc(F)cc2)Oc2ncc(Br)cc2C1=O	.	.	0	.	.	.
O=S1(=O)N[C@H](Cc2ccccc2)COc2cccc(N3CCCCC3)c21	.	.	2	.	.	.
O=C1NC(=O)/C(=C\c2ccccc2OCc2ccc([N+](=O)[O-])cc2)N1	-8	1	0	72*	-3	1
CCC(C)NC(=O)/C=C/c1cccs1 (centres undefined)	2	38	2	3	-8	-1
Cc1nnc(-c2cnn(C)c2N)n1CCCN(C)C	-7	30	1	14	1	0
CCc1ccc2c(CN3CCc4cc(OC)c(OC)cc4C3)cc(=O)oc2c1	-1	23	0	74*	-3	1
O=[N+]([O-])c1ccccc1N/N=C/c1c[nH]c2ccccc12	-8	3	3	73*	0	-1
CCN(c1cc(C)cc(C)c1)S(=O)(=O)c1nnc(NC(=O)c2ccco2)s1	-1	0	4	4	3	0
